{"source": "ChEMBL document CHEMBL6177937", "about": "“Design, synthesis, and biological evaluation of novel thiazole derivatives as PI3K/mTOR dual inhibitors” (RSC Med Chem, 2024)", "key": {"[1]": {"system": "Panel NCI-60 (60 carcinoma cell lines)", "assay": "Antiproliferative activity against human NCI-60 cells assessed as growth inhibition at 10 uM measured after 48 hrs by SRB assay relative to control", "format": "functional", "details": "read-out: GI", "how_it_was_run": "(§1)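 NCI screen: cells seeded at […] per well and preincubated 24 h (37°C, 5% CO2). Compound stocks in DMSO, tested at a single 10 μM. Exposure 48 h. Adherent cells fixed with cold TCA (10% final), suspension cells with 16% TCA. SRB stain read at 515 nm. Percent growth inhibition reported against time-zero and untreated controls.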"}, "A549": {"system": "A549", "assay": "Growth inhibition of human A549 cells at 10 uM measured after 48 hrs by SRB assay relative to control", "format": "functional", "details": "A549, read-out: GI", "how_it_was_run": "as §1"}, "NCI-H460": {"system": "NCI-H460", "assay": "Growth inhibition of human NCI-H460 cells at 10 uM measured after 48 hrs by SRB assay relative to control", "format": "functional", "details": "NCI-H460, read-out: GI", "how_it_was_run": "as §1"}, "HCT-116": {"system": "HCT-116", "assay": "Growth inhibition of human HCT-116 cells at 10 uM measured after 48 hrs by SRB assay relative to control", "format": "functional", "details": "read-out: GI", "how_it_was_run": "as §1"}, "SW-620": {"system": "SW-620", "assay": "Growth inhibition of human SW620 cells at 10 uM measured after 48 hrs by SRB assay relative to control", "format": "functional", "details": "read-out: GI", "how_it_was_run": "(§2)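 Single-dose NCI screen at 10 μM: 48 h exposure at 37°C, 5% CO2; adherent cells fixed in cold TCA (final 10%), suspension cells in TCA (final 16%); SRB stain solubilized in 10 mM Trizma base, absorbance 515 nm; percent growth inhibition calculated relative to untreated control and time-zero plates.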"}, "RPMI-8226": {"system": "RPMI-8226", "assay": "Growth inhibition of human RPMI-8226 cells at 10 uM measured after 48 hrs by SRB assay relative to control", "format": "functional", "details": "RPMI-8226, read-out: GI", "how_it_was_run": "as §2"}, "KM12": {"system": "KM12", "assay": "Growth inhibition of human KM12 cells at 10 uM measured after 48 hrs by SRB assay relative to control", "format": "functional", "details": "KM12, read-out: GI", "how_it_was_run": "as §1"}, "OVCAR-3": {"system": "OVCAR-3", "assay": "Growth inhibition of human OVCAR-3 cells at 10 uM measured after 48 hrs by SRB assay relative to control", "format": "functional", "details": "OVCAR-3, read-out: GI", "how_it_was_run": "as §1"}, "NCI-H322M": {"system": "NCI-H322M", "assay": "Growth inhibition of human NCI-H322M cells at 10 uM measured after 48 hrs by SRB assay relative to control", "format": "functional", "details": "read-out: GI", "how_it_was_run": "as §1"}, "MCF7": {"system": "MCF7", "assay": "Growth inhibition of human MCF7 cells at 10 uM measured after 48 hrs by SRB assay relative to control", "format": "functional", "details": "read-out: GI", "how_it_was_run": "as §1"}, "HT-29": {"system": "HT-29", "assay": "Growth inhibition of human HT-29 cells at 10 uM measured after 48 hrs by SRB assay relative to control", "format": "functional", "details": "HT-29, read-out: GI", "how_it_was_run": "as §1"}, "RXF 393": {"system": "RXF 393", "assay": "Growth inhibition of human RXF 393 cells at 10 uM measured after 48 hrs by SRB assay relative to control", "format": "functional", "details": "read-out: GI", "how_it_was_run": "as §2"}, "HL-60": {"system": "HL-60", "assay": "Cytotoxicity against human HL-60 cells assessed as reduction in cell viability measured after 24 hrs by MTT assay", "format": "functional, cell-based", "details": "HL-60, 24 h", "how_it_was_run": "(§3)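 MTT viability with 24 h incubation in 96-well plates. Five semi-log concentrations from 0.01 to 100 μM. Formazan absorbance read at 570 nm, with 690 nm background subtracted. Run in triplicate. IC50 obtained by sigmoidal dose-response fitting. Cells are leukemia HL-60(TB) and normal lymphocytes (PCS-800-017).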"}, "[2]": {"assay": "Cytotoxicity against human PCS-800-017 cells assessed as reduction in cell viability measured after 24 hrs by MTT assay", "format": "toxicity, cell-based", "how_it_was_run": "as §3"}, "ACHN": {"system": "ACHN", "assay": "Growth inhibition of human ACHN cells at 10 uM measured after 48 hrs by SRB assay relative to control", "format": "functional", "details": "read-out: GI", "how_it_was_run": "as §1"}, "UO-31": {"system": "UO-31", "assay": "Growth inhibition of human UO-31 cells at 10 uM measured after 48 hrs by SRB assay relative to control", "format": "functional", "details": "read-out: GI", "how_it_was_run": "as §2"}}}
{"compound": "CCOc1cc(/C=N/Nc2nc(-c3ccc(Cl)cc3)cs2)ccc1OCc1ccccc1", "values": [{"measurement": "inhibition of growth at 10 µM", "setting": "[1]", "result": 37.1, "unit": "%"}, {"measurement": "inhibition of growth at 10 µM", "setting": "A549", "result": 87.4, "unit": "%"}, {"measurement": "inhibition of growth at 10 µM", "setting": "NCI-H460", "result": 88.8, "unit": "%"}, {"measurement": "inhibition of growth at 10 µM", "setting": "HCT-116", "result": 87.5, "unit": "%"}, {"measurement": "inhibition of growth at 10 µM", "setting": "SW-620", "result": 76.2, "unit": "%"}]}
{"compound": "Cc1c(/C=N/Nc2nc(-c3cccc([N+](=O)[O-])c3)cs2)c(=O)n(-c2ccccc2)n1C", "values": [{"measurement": "inhibition of growth at 10 µM", "setting": "[1]", "result": 16.2, "unit": "%"}]}
{"compound": "O=[N+]([O-])c1cccc(-c2csc(N/N=C/c3ccc(Cl)c([N+](=O)[O-])c3)n2)c1", "values": [{"measurement": "inhibition of growth at 10 µM", "setting": "[1]", "result": 36, "unit": "%"}]}
{"compound": "CCOc1cc(/C=N/Nc2nc(-c3ccccc3)cs2)ccc1O", "values": [{"measurement": "inhibition of growth at 10 µM", "setting": "[1]", "result": 36.9, "unit": "%"}]}
{"compound": "O=[N+]([O-])c1cc(/C=N/Nc2nc(-c3ccccc3)cs2)ccc1Cl", "values": [{"measurement": "inhibition of growth at 10 µM", "setting": "[1]", "result": 21.5, "unit": "%"}, {"measurement": "inhibition of growth at 10 µM", "setting": "RPMI-8226", "result": 85.1, "unit": "%"}, {"measurement": "inhibition of growth at 10 µM", "setting": "KM12", "result": 86.6, "unit": "%"}, {"measurement": "inhibition of growth at 10 µM", "setting": "OVCAR-3", "result": 96.2, "unit": "%"}, {"measurement": "inhibition of growth at 10 µM", "setting": "NCI-H322M", "result": 83.1, "unit": "%"}, {"measurement": "inhibition of growth at 10 µM", "setting": "MCF7", "result": 89.9, "unit": "%"}]}
{"compound": "CCOc1cc(/C=N/Nc2nc(-c3ccc(Br)cc3)cs2)ccc1OCc1ccccc1", "values": [{"measurement": "inhibition of growth at 10 µM", "setting": "[1]", "result": 31.8, "unit": "%"}, {"measurement": "inhibition of growth at 10 µM", "setting": "A549", "result": 76.4, "unit": "%"}, {"measurement": "inhibition of growth at 10 µM", "setting": "NCI-H460", "result": 78.6, "unit": "%"}, {"measurement": "inhibition of growth at 10 µM", "setting": "HCT-116", "result": 70.9, "unit": "%"}, {"measurement": "inhibition of growth at 10 µM", "setting": "SW-620", "result": 76.1, "unit": "%"}, {"measurement": "inhibition of growth at 10 µM", "setting": "HT-29", "result": 73.9, "unit": "%"}]}
{"compound": "Cc1c(/C=N/Nc2nc(-c3ccc(Br)cc3)cs2)c(=O)n(-c2ccccc2)n1C", "values": [{"measurement": "inhibition of growth at 10 µM", "setting": "[1]", "result": 9.82, "unit": "%"}]}
{"compound": "COc1cc(/C=N/Nc2nc(-c3ccccc3)cs2)ccc1OCc1ccccc1", "values": [{"measurement": "inhibition of growth at 10 µM", "setting": "[1]", "result": 19.1, "unit": "%"}]}
{"compound": "CCOc1cc(/C=N/Nc2nc(-c3cccc([N+](=O)[O-])c3)cs2)ccc1OCc1ccccc1", "values": [{"measurement": "inhibition of growth at 10 µM", "setting": "[1]", "result": 23.9, "unit": "%"}, {"measurement": "inhibition of growth at 10 µM", "setting": "RXF 393", "result": 79.2, "unit": "%"}]}
{"compound": "O=[N+]([O-])c1cccc(-c2csc(N/N=C/c3ccc4c(c3)OCO4)n2)c1", "values": [{"measurement": "inhibition of growth at 10 µM", "setting": "[1]", "result": 18.2, "unit": "%"}]}
{"compound": "COc1cccc2c1C(=O)c1c(O)c3c(c(O)c1C2=O)C[C@@](O)(C(=O)CO)C[C@@H]3O[C@H]1C[C@H](N)[C@H](O)[C@H](C)O1", "note": "[DOXORUBICIN]", "values": [{"measurement": "IC50", "setting": "HL-60", "result": 0.45, "unit": "µM"}, {"measurement": "IC50 at 24 h", "setting": "[2]", "result": 12.5, "unit": "µM"}]}
{"compound": "COc1cc(/C=N/Nc2nc(-c3cccc([N+](=O)[O-])c3)cs2)ccc1OCc1ccccc1", "values": [{"measurement": "inhibition of growth at 10 µM", "setting": "[1]", "result": 28.8, "unit": "%"}]}
{"compound": "C(=N\\Nc1nc(-c2ccccc2)cs1)/c1ccc(OCc2ccccc2)cc1", "values": [{"measurement": "inhibition of growth at 10 µM", "setting": "[1]", "result": 13.1, "unit": "%"}, {"measurement": "inhibition of growth at 10 µM", "setting": "ACHN", "result": 79.8, "unit": "%"}]}
{"compound": "COc1cc(/C=N/Nc2nc(-c3ccc(Cl)cc3)cs2)ccc1OCc1ccccc1", "values": [{"measurement": "inhibition of growth at 10 µM", "setting": "[1]", "result": 16.5, "unit": "%"}, {"measurement": "inhibition of growth at 10 µM", "setting": "MCF7", "result": 45, "unit": "%"}]}
{"compound": "CCOc1cc(/C=N/Nc2nc(-c3ccccc3)cs2)ccc1OCc1ccccc1", "values": [{"measurement": "inhibition of growth at 10 µM", "setting": "[1]", "result": 14.5, "unit": "%"}, {"measurement": "inhibition of growth at 10 µM", "setting": "UO-31", "result": 48.1, "unit": "%"}]}
{"compound": "O=[N+]([O-])c1cccc(-c2csc(N/N=C/c3ccc(OCc4ccccc4)cc3)n2)c1", "values": [{"measurement": "inhibition of growth at 10 µM", "setting": "[1]", "result": 18.5, "unit": "%"}]}
